Results of several laboratories.
Target: Serine/threonine-protein kinase D2 (PRKD2, Homo sapiens, UniProt Q9BZL6)
One construct used (Q9BZL6 1-878): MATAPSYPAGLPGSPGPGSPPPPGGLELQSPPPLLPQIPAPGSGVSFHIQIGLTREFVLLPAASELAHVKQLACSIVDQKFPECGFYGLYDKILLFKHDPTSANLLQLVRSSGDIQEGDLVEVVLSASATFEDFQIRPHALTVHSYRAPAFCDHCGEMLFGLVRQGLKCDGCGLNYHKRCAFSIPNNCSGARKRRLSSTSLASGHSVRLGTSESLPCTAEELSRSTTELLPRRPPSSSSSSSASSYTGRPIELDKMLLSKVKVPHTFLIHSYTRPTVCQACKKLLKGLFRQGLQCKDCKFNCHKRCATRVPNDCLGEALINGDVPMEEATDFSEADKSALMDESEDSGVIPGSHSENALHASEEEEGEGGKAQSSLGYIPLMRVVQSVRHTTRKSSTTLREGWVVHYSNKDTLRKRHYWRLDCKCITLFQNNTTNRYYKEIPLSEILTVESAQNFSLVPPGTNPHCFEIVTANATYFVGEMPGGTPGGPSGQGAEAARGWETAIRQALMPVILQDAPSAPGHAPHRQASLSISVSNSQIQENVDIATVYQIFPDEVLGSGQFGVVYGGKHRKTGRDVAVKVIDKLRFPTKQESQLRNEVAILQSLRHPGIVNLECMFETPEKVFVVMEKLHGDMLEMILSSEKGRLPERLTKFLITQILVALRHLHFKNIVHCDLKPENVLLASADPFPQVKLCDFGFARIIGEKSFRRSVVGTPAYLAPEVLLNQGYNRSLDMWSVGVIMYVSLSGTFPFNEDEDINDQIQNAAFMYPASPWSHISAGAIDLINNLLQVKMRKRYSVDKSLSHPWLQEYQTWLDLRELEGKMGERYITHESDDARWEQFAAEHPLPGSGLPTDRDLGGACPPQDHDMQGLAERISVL

| Structure (SMILES) | test | conditions | remaining binding |
| --- | --- | --- | --- |
| O=C(NCCCC1CCCCC1)c1ccc(CNC(=O)c2cnn(-c3ccccc3)c2C(F)(F)F)cc1 | cell-free assay, competition with immobilised ligand | 0.1 µM | 100% |
| N[C@H]1CCN(c2nccc(-c3cnn4ncccc34)n2)C1 | binding | 1 µM | 74% |
| CNCc1ccccc1-c1csc([C@@H](C)Nc2nc(C)nc3cc(OC)c(OC)cc23)c1 | cell-free assay, competition with immobilised ligand | 1 µM | 100% |
| O=C(NCC1CCOCC1)c1n[nH]cc1NC(=O)c1c(F)cccc1F | binding, competition with immobilised ligand | 1 µM | 100% |
| C[C@@H](c1ccc(-n2cnc3c(N)ncnc32)cc1)N1CCc2nn(C)c(Cc3ccccc3)c2C1=O | binding, competition with immobilised ligand | 0.1 µM | 99% |
| O=C(NCCCN1CCOCC1)c1ccc(Nc2nccc(-c3cc4ccccc4s3)n2)cc1 | binding, competition with immobilised ligand | 1 µM | 36% |
| c1cncc(-c2cccc(Nc3nccc(NC4CCCCC4)n3)c2)c1 | binding, competition with immobilised ligand | 10 µM | 19% |
| O=C(Nc1cccnn1)N1CCC(=Cc2cccc(Oc3ccc(C(F)(F)F)cn3)c2)CC1 | cell-free assay, competition with immobilised ligand | 1 µM | 94% |
| F[C@@H]1CCN(c2nccc(-c3cnn4ncccc34)n2)C1 | binding | 1 µM | 100% |
| O=C(NCCCN1CCOCC1)c1ccc(Nc2ncc(Cl)c(-c3ccc(Cl)s3)n2)cc1 | binding, competition with immobilised ligand | 1 µM | 3.9% |
| CNC(=O)[C@@H]1CC[C@@H](n2c(-c3ccc4cnccc4c3)nc3ccc(C(=O)NCc4cccc(C(N)=O)c4)cc32)C1 | binding, competition with immobilised ligand | 1 µM | 90% |
| CN(C)c1nccc(-c2cnn3ncccc23)n1 | binding | 1 µM | 89% |
| N#Cc1ccc(Nc2ccc3[nH]c(=O)[nH]c3c2)c(Cl)c1 | cell-free assay, competition with immobilised ligand | 1 µM | 100% |
| CC1CCCN1c1nccc(-c2cnn3ncccc23)n1 (stereo not shown) | binding | 1 µM | 85% |
| O=C(c1ccc(Nc2nccc(-c3cc4ccccc4s3)n2)cc1)N1CCC(N2CCCC2)CC1 | binding, competition with immobilised ligand | 1 µM | 48% |
| Cc1cnn2ncc(-c3ccnc(N(C)C)n3)c2c1 | binding | 1 µM | 100% |
| O=C(NC[C@@H]1[C@H]2CN(C(=O)OCc3cc(C(F)(F)F)cc(C(F)(F)F)c3)C[C@@H]12)c1ccc2[nH]nnc2c1 | cell-free assay, competition with immobilised ligand | 1 µM | 85% |
| C[C@H]1CCN(c2nccc(-c3cnn4ncccc34)n2)C1 | binding | 1 µM | 82% |
| CC(=O)N1CCC(c2ccc(C(=O)NC(=N)N)cc2C(F)(F)F)CC1 | cell-free assay, competition with immobilised ligand | 1 µM | 100% |
| COc1cnc(Nc2cccc(S(N)(=O)=O)c2)nc1N1CCN(c2ccccc2)CC1 | binding, competition with immobilised ligand | 1 µM | 98% |
| COc1ccc2cc(OCC3(C(=O)O)CN(C(=O)c4ccc(F)cc4)C3)ccc2c1 | cell-free assay, competition with immobilised ligand | 1 µM | 93% |
| c1cnn2ncc(-c3ccnc(N4CCC45COC5)n3)c2c1 | binding | 1 µM | 89% |
